The values that follow come from ChEMBL document CHEMBL1152831, “Synthesis and pharmacological screening of derivatives of isoxazolo[4,5-d]pyrimidine” (2008).

Holding throughout (assay type): functional
In test [1] the test system is Mus musculus. In words: Effect on humoral immune response in sheep red blood cells-immunized CBA mouse spleen assessed as number of antibody forming unit per 10^6 viable cells at 10 ug, ip by local hemolysis assay. The essentials: (§1)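 Male and female CBA mice, 12 weeks old, immunized i.p. with 0.2 mL of 5% SRBC in 0.9% NaCl. Compounds (DMSO stock diluted in saline) were given i.p. 2 h later; controls received saline or diluted DMSO. Spleens were taken on day 4 and antibody-forming cells counted by local hemolysis assay per 10⁶ viable splenocytes. Mean of 5 mice per group ±SE, t-test.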

The subject of test [2] is Splenocyte. In words: Effect on cancavalin-A-induced proliferation in mouse splenocytes at 0.1 ug/ml assessed as proliferation rate by MTT assay. Put shortly:
(§2)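 Splenocytes from CBA mice were pressed through a screen into Hank's medium. Erythrocytes were lysed with 0.83% NH4Cl, cells washed twice and passed through cotton wool to remove dead cells. They were resuspended in RPMI 1640 with 10% FCS, L-glutamine, pyruvate and antibiotics. 2×10⁵ cells per well, Con A at 2.5 final, compounds across 0.1–10. After 3 days, MTT read as OD 550/630 nm. Mean of quadruplicate wells ±SE, Student's t-test.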
(In general: Tetrazolium assays rely on reduction of a dye to a coloured formazan, in cell work by metabolically active cells.)

Test [3] has as its system Mus musculus. In words: Effect on delayed type hypersensitivity in sheep red blood cells-immunized CBA mouse assessed as foot-pad edema at 10 ug, ip. Put shortly: (§3)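 Male and female CBA mice, 12 weeks old, sensitized i.v. with 10⁵ SRBCs in 0.2 mL. Compounds were dissolved in DMSO, then diluted in 0.9% NaCl, and given i.p. 2 h later. Controls received saline or diluted DMSO. On day 4, 10⁸ SRBCs in 0.05 mL were injected into the hind footpads. Footpad edema was measured by callipers 24 h later, minus the naive-mouse background. Mean ±SE, t-test.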

The subject of test [4] is Mus musculus. In words: Effect on humoral immune response in sheep red blood cells-immunized CBA mouse spleen assessed as number of antibody forming unit per 10^6 viable cells at 100 ug, ip by local hemolysis assay. The essentials: as §1
The test system of test [5] is Splenocyte. In words: Effect on cancavalin-A-induced proliferation in mouse splenocytes at 10 ug/ml assessed as proliferation rate by MTT assay. The essentials: as §2
Test [6] deals with Splenocyte. In words: Effect on cancavalin-A-induced proliferation in mouse splenocytes at 1 ug/ml assessed as proliferation rate by MTT assay. Put shortly: as §2
For test [7], the system named is Mus musculus. In words: Effect on delayed type hypersensitivity in sheep red blood cells-immunized CBA mouse assessed as foot-pad edema at 100 ug, ip. The essentials: as §3
The next test deals with HOP-92. In words: Antitumor activity against human HOP92 cells.
For the next test, the system named is CCRF-CEM. The experiment in a line: Antitumor activity against human CCRF-CEM cells.
Another test relates to LOX IMVI. The experiment in a line: Antitumor activity against human LOXIMVI cells.
The test system of a further test is SF-539. The experiment in a line: Antitumor activity against human SF539 cells.
The test system of another test is HCC 2998. In words: Antitumor activity against human HCC2998 cells.
A further test relates to K562. In words: Antitumor activity against human K562 cells.
A further test has as its system U-251. The experiment in a line: Antitumor activity against human U251 cells.
For the next test, the system named is MOLT-4. The experiment in a line: Antitumor activity against human MOLT4 cells.
Another test deals with CAKI-1. The experiment in a line: Antitumor activity against human Caki1 cells.
In another test the test system is SK-MEL-2. In words: Antitumor activity against human SK-MEL-2 cells.
For the next test, the system named is HCT-15. The experiment in a line: Antitumor activity against human HCT15 cells.
The next test concerns NCI-H522. In words: Antitumor activity against human NCI-H522 cells.
[8] abbreviates: read-out: Log10GI50 (converted).
Setting [9] is: read-out: Log10LC50 (converted).

As to `Cc1nc(-c2ccccc2)c2onc(-c3nnc(C(=O)NCc4cccnc4)o3)c2n1`, the Activity with Mus musculus [1] was 1660; with Mus musculus [3], 5.9; with Mus musculus [4], 545; with Mus musculus [7], 3.5. Further, the OD is on record as 0.483 with Splenocyte [2], 0.482 with Splenocyte [5] and 0.479 in the test on Splenocyte [6].
`Nc1c(-c2nnco2)noc1C(=O)c1ccccc1`: the GI50 was 30.9 µM in the test on HOP-92 (setting [8]); 18.2 µM in the test on CCRF-CEM (setting [8]); 28.8 µM in the test with LOX IMVI (setting [8]); 2.75 µM in the test on SF-539 (setting [8]); 26.9 µM in the test on HCC 2998 (setting [8]); 57.5 µM in the test on K562 (setting [8]). Further, the GI50 in the test on U-251 (setting [8]) is 16.2 µM; in the test on MOLT-4 (setting [8]) it was 56.2 µM; in the test with CAKI-1 (setting [8]), 21.9 µM; with SK-MEL-2 (setting [8]) it was 33.1 µM; in the test on HCT-15 (setting [8]) it was 29.5 µM; with NCI-H522 (setting [8]) it was 33.9 µM. The CC50 in the test with HOP-92 (setting [9]) was > 100 µM; in the test with CCRF-CEM (setting [9]), > 100 µM; with LOX IMVI (setting [9]) it was > 100 µM; in the test with SF-539 (setting [9]) it was 64.6 µM; with HCC 2998 (setting [9]) it was > 100 µM; in the test with K562 (setting [9]), > 100 µM. For the same compound, the CC50 with U-251 (setting [9]), in the test with MOLT-4 (setting [9]), in the test on CAKI-1 (setting [9]), in the test with SK-MEL-2 (setting [9]), in the test with HCT-15 (setting [9]) and with NCI-H522 (setting [9]) was > 100 µM in each case. Besides, the TGI in the test on HOP-92 (read-out: Log10TGI (converted)) is 97.7 µM; in the test with CCRF-CEM (read-out: Log10TGI (converted)) it was > 100 µM; in the test on LOX IMVI (read-out: Log10TGI (converted)) it was > 100 µM; with SF-539 (read-out: Log10TGI (converted)), 22.4 µM; with HCC 2998 (read-out: Log10TGI (converted)) it was 95.5 µM; in the test with K562 (read-out: Log10TGI (converted)), > 100 µM. Further, the TGI in the test on U-251 (read-out: Log10TGI (converted)) is 69.2 µM; with MOLT-4 (read-out: Log10TGI (converted)), > 100 µM; in the test on CAKI-1 (read-out: Log10TGI (converted)) it was > 100 µM; with SK-MEL-2 (read-out: Log10TGI (converted)), > 100 µM; in the test with HCT-15 (read-out: Log10TGI (converted)), > 100 µM; with NCI-H522 (read-out: Log10TGI (converted)) it was > 100 µM.
Consider `C/C=C/C[C@@H](C)[C@@H](O)[C@H]1C(=O)N[C@@H](CC)C(=O)N(C)CC(=O)N(C)[C@@H](CC(C)C)C(=O)N[C@@H](C(C)C)C(=O)N(C)[C@@H](CC(C)C)C(=O)N[C@@H](C)C(=O)N[C@H](C)C(=O)N(C)[C@@H](CC(C)C)C(=O)N(C)[C@@H](CC(C)C)C(=O)N(C)[C@@H](C(C)C)C(=O)N1C` [CYCLOSPORINE], for which the Activity in the test on Mus musculus [1] is listed as 1617; in the test with Mus musculus [3], 6.1; with Mus musculus [4], 953. Moreover, the OD with Splenocyte [2] is listed as 0.07; with Splenocyte [5], 0.001; in the test with Splenocyte [6] it was 0.046.
As to `Nc1c(-c2nnc(C(=O)NCc3ccncc3)o2)noc1C(=O)c1ccccc1`, the Activity in the test on Mus musculus [1] is given as 1361; in the test on Mus musculus [3] it was 7.9; in the test on Mus musculus [4] it was 574; in the test on Mus musculus [7] it was 4.9. Moreover, the OD in the test on Splenocyte [2] was 0.442; in the test on Splenocyte [5] it was 0.371; with Splenocyte [6], 0.401.
